In ChEMBL document CHEMBL1155348, “Synthesis and antiviral activity of beta-carboline derivatives bearing a substituted carbohydrazide at C-3 against poliovirus and herpes simplex virus (HSV-1)” (Eur J Med Chem, 2009):
Active and inactive are the calls of the source. The rule behind the calls is not given here.

Assays:
[1] = system: Human alphaherpesvirus 1; assay: Antiviral activity against HSV1 infected in african green monkey Vero cells by SRB assay; type: functional, organism-based; conditions: Human alphaherpesvirus 1, Vero
Method in brief: (§1)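 Screening: Vero monolayers, infected or uninfected, were treated with a range of compound concentrations. Antiviral activity was read by sulforhodamine B (SRB) staining, and EC50 was taken as the concentration giving 50% efficacy.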

[2] = system: Enterovirus C; assay: Antiviral activity against Poliovirus infected in african green monkey Vero cells by SRB assay; type: functional, organism-based; method in brief: as §1
[3] = Cytotoxicity against african green monkey Vero cells after 72 hrs by SRB assay; type: cell-based; conditions: chlorocebus sabaeus
Method in brief: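 Uninfected Vero cells were exposed to compound for 72 h and viability was measured by SRB assay. CC50 is the concentration giving 50% cytotoxicity.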

[4] = Selectivity index, ratio of CC50 for african green monkey Vero cells to EC50 in Poliovirus; type: toxicity, cell-based; conditions: read-out: Ratio CC50/EC50
Method in brief: (§2)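 SI was derived from the SRB-based CC50 in Vero cells and the SRB-based EC50 against each virus.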

[5] = Selectivity index, ratio of CC50 for african green monkey Vero cells to EC50 in HSV1; method in brief: as §2
[6] = system: Human alphaherpesvirus 1; assay: Antiviral activity against 1 hr compound pretreated HSV1 infected in african green monkey Vero cells assessed as inhibition of viral replication measured after 48 to 72 hrs; type: functional, organism-based
Method in brief: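 HSV-1 was mixed with compound for 1 h before being added to Vero cells. The mixture infected the cells for 1 h at 37 °C in 5% CO2. The monolayer was washed with PBS and overlaid with DMEM containing carboxymethylcellulose. After 48 or 72 h at 37 °C, cells were fixed with 10% formaldehyde and stained with 0.5% crystal violet, and plaques were counted.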

[7] = system: Enterovirus C; assay: Antiviral activity against Poliovirus infected in 1 hr compound pretreated african green monkey Vero cells assessed as reduction of plaque formation at 6.6 uM measured after 48 to 72 hrs by virus yield inhibition assay; type: functional; set-up: scale not given: the % may be the effect or the level left
Method in brief: (§3)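 Compound was dissolved in DMSO, diluted in serum-free DMEM and added to PBS-washed Vero monolayers for 1 h at 37 °C in 5% CO2. Unbound compound was removed and cells were washed and then infected for 1 h. Unadsorbed virus was removed, and cells were washed and overlaid with DMEM plus 0.5% carboxymethylcellulose. After 48 or 72 h, cells were fixed with formaldehyde, stained with crystal violet and plaques counted.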

[8] = system: Enterovirus C; assay: Antiviral activity against Poliovirus infected in 1 hr compound pretreated african green monkey Vero cells assessed as reduction of plaque formation at 1.65 uM measured after 48 to 72 hrs by virus yield inhibition assay; type: functional; set-up: scale not given: the % may be the effect or the level left; method in brief: as §3
[9] = system: Enterovirus C; assay: Antiviral activity against Poliovirus infected in african green monkey Vero cells assessed as reduction of plaque formation at 3.3 uM treated 1 hr after viral infection measured after 48 to 72 hrs by virus yield inhibition assay; type: functional; set-up: scale not given: the % may be the effect or the level left
Method in brief: (§4)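 PBS-washed Vero monolayers were infected for 1 h. Unadsorbed virus was removed, cells were washed, and compound was then added at various concentrations in DMEM with 0.5% carboxymethylcellulose. After 48 or 72 h at 37 °C, cells were fixed with 10% formaldehyde, stained with 0.5% crystal violet and plaques counted.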

[10] = system: Enterovirus C; assay: Antiviral activity against Poliovirus infected in african green monkey Vero cells assessed as reduction of plaque formation at 0.825 uM treated during viral infection measured after 48 to 72 hrs by virus yield inhibition assay; type: functional; set-up: scale not given: the % may be the effect or the level left
Method in brief: (§5)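 Compound was diluted from DMSO into serum-free DMEM and added together with virus to PBS-washed Vero monolayers for 1 h at 37 °C in 5% CO2. Unadsorbed virus was removed, and cells were washed with PBS and overlaid with DMEM plus 0.5% carboxymethylcellulose. After 48 or 72 h, cells were fixed with 10% formaldehyde, stained with 0.5% crystal violet and plaques counted.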

[11] = system: Enterovirus C; assay: Antiviral activity against 1 hr compound pretreated Poliovirus infected in african green monkey Vero cells assessed as reduction of plaque formation at 0.825 uM after 48 to 72 hrs by virus yield inhibition assay; type: functional; set-up: scale not given: the % may be the effect or the level left
[12] = system: Enterovirus C; assay: Antiviral activity against 1 hr compound pretreated Poliovirus infected in african green monkey Vero cells assessed as reduction of plaque formation at 1.65 uM after 48 to 72 hrs by virus yield inhibition assay; type: functional; set-up: scale not given: the % may be the effect or the level left
[13] = system: Enterovirus C; assay: Antiviral activity against Poliovirus infected in 1 hr compound pretreated african green monkey Vero cells assessed as reduction of plaque formation at 3.3 uM measured after 48 to 72 hrs by virus yield inhibition assay; type: functional; set-up: scale not given: the % may be the effect or the level left; method in brief: as §3
[14] = system: Enterovirus C; assay: Antiviral activity against Poliovirus infected in african green monkey Vero cells assessed as reduction of plaque formation at 3.3 uM treated during viral infection measured after 48 to 72 hrs by virus yield inhibition assay; type: functional; set-up: scale not given: the % may be the effect or the level left; method in brief: as §5
[15] = system: Enterovirus C; assay: Antiviral activity against Poliovirus infected in african green monkey Vero cells assessed as reduction of plaque formation at 6.6 uM treated 1 hr after viral infection measured after 48 to 72 hrs by virus yield inhibition assay; type: functional; set-up: scale not given: the % may be the effect or the level left; method in brief: as §4
[16] = system: Enterovirus C; assay: Antiviral activity against Poliovirus infected in african green monkey Vero cells assessed as reduction of plaque formation at 0.825 uM treated 1 hr after viral infection measured after 48 to 72 hrs by virus yield inhibition assay; type: functional; set-up: scale not given: the % may be the effect or the level left; method in brief: as §4
[17] = system: Enterovirus C; assay: Antiviral activity against Poliovirus infected in african green monkey Vero cells assessed as reduction of plaque formation at 1.65 uM treated during viral infection measured after 48 to 72 hrs by virus yield inhibition assay; type: functional; set-up: scale not given: the % may be the effect or the level left; method in brief: as §5
[18] = system: Enterovirus C; assay: Antiviral activity against Poliovirus infected in african green monkey Vero cells assessed as reduction of plaque formation at 1.65 uM treated 1 hr after viral infection measured after 48 to 72 hrs by virus yield inhibition assay; type: functional; set-up: scale not given: the % may be the effect or the level left; method in brief: as §4
[19] = system: Enterovirus C; assay: Antiviral activity against 1 hr compound pretreated Poliovirus infected in african green monkey Vero cells assessed as reduction of plaque formation at 3.3 uM after 48 to 72 hrs by virus yield inhibition assay; type: functional; set-up: scale not given: the % may be the effect or the level left
[20] = system: Enterovirus C; assay: Antiviral activity against 1 hr compound pretreated Poliovirus infected in african green monkey Vero cells assessed as reduction of plaque formation at 6.6 uM after 48 to 72 hrs by virus yield inhibition assay; type: functional; set-up: scale not given: the % may be the effect or the level left
[21] = system: Enterovirus C; assay: Antiviral activity against Poliovirus infected in 1 hr compound pretreated african green monkey Vero cells assessed as reduction of plaque formation at 0.825 uM measured after 48 to 72 hrs by virus yield inhibition assay; type: functional; set-up: scale not given: the % may be the effect or the level left; method in brief: as §3
[22] = system: Enterovirus C; assay: Antiviral activity against Poliovirus infected in african green monkey Vero cells assessed as reduction of plaque formation at 6.6 uM treated during viral infection measured after 48 to 72 hrs by virus yield inhibition assay; type: functional; set-up: scale not given: the % may be the effect or the level left; method in brief: as §5

| SMILES | EC50 [1] [µM] | EC50 [2] [µM] | CC50 at 72 h [3] [µM] | Ratio CC50/EC50 [5] | also measured |
| --- | --- | --- | --- | --- | --- |
| O=C(N/N=C/c1ccc([N+](=O)[O-])cc1)c1cc2c([nH]c3ccccc32)c(-c2ccccc2)n1 | > 100 | > 100 |  |  |  |
| O=C(N/N=C/c1ccccc1)c1cc2c([nH]c3ccccc32)c(-c2ccc([N+](=O)[O-])cc2)n1 | > 100 | > 100 |  |  |  |
| CN(C)c1ccc(/C=N/NC(=O)c2cc3c([nH]c4ccccc43)c(-c3ccccc3)n2)cc1 | 1.85 | 0.87 | 1160 | 629.5 | selectivity ratio [4]: 1340 |
| COc1ccc(/C=N/NC(=O)c2cc3c([nH]c4ccccc43)c(-c3ccc([N+](=O)[O-])cc3)n2)cc1 | > 100 | > 100 |  |  |  |
| O=C(N/N=C/c1ccc([N+](=O)[O-])cc1)c1cc2c([nH]c3ccccc32)c(-c2ccc(O)cc2)n1 | 86.5 | > 100 | 200 | 2.3 |  |
| COc1ccc(/C=N/NC(=O)c2cc3c([nH]c4ccccc43)c(-c3ccc(O)cc3)n2)cc1 | 22.9 | > 100 | 803 | 35 |  |
| COc1ccc(/C=N/NC(=O)c2cc3c([nH]c4ccccc43)c(-c3ccc(OC)cc3)n2)cc1 | > 100 | > 100 |  |  |  |
| COc1ccc(/C=N/NC(=O)c2cc3c([nH]c4ccccc43)c(-c3ccccc3)n2)cc1 | 0.47 | 0.87 | 1150 | 2446.8 | selectivity ratio [4]: 1320; Activity [6]: inactive |
| COc1ccc(-c2nc(C(=O)N/N=C/c3ccc(N(C)C)cc3)cc3c2[nH]c2ccccc23)cc1 | > 100 | > 100 |  |  |  |
| COc1ccc(/C=N/NC(=O)c2cc3c([nH]c4ccccc43)c(-c3cccc([N+](=O)[O-])c3)n2)cc1 | > 100 | > 100 |  |  |  |
| O=C(N/N=C/c1ccccc1Cl)c1cc2c([nH]c3ccccc32)c(-c2ccccc2)n1 | > 100 | > 100 |  |  |  |
| COc1ccc(-c2nc(C(=O)N/N=C/c3ccc([N+](=O)[O-])cc3)cc3c2[nH]c2ccccc23)cc1 | > 100 | > 100 |  |  |  |
| O=C(N/N=C/c1ccccc1Cl)c1cc2c([nH]c3ccccc32)c(-c2ccc(O)cc2)n1 | 41.2 | > 100 | 29.8 | 0.7 |  |
| CN(C)c1ccc(/C=N/NC(=O)c2cc3c([nH]c4ccccc43)c(-c3ccc([N+](=O)[O-])cc3)n2)cc1 | > 100 | > 100 |  |  |  |
| CN(C)c1ccc(/C=N/NC(=O)c2cc3c([nH]c4ccccc43)c(-c3cccc([N+](=O)[O-])c3)n2)cc1 | 73.2 | > 100 | 1050 | 14.3 |  |
| O=C(N/N=C/c1ccccc1)c1cc2c([nH]c3ccccc32)c(-c2ccc(O)cc2)n1 | > 100 | 1.03 | 1240 |  | selectivity ratio [4]: 1200 |
| COc1ccc(-c2nc(C(=O)N/N=C/c3ccccc3)cc3c2[nH]c2ccccc23)cc1 | > 100 | > 100 |  |  |  |
| O=C(N/N=C/c1ccccc1)c1cc2c([nH]c3ccccc32)c(-c2ccccc2)n1 | > 100 | 1.95 | 777 |  | selectivity ratio [4]: 398 |
| CN(C)c1ccc(/C=N/NC(=O)c2cc3c([nH]c4ccccc43)c(-c3ccc(O)cc3)n2)cc1 | > 100 | 2.67 | 900 |  | Activity [7]: 0%; Activity [8]: 0%; Activity [9]: 66.3%; Activity [10]: 0%; Activity [11]: 0%; Activity [12]: 0%; Activity [13]: 0%; Activity [14]: 0%; Activity [15]: 88.3%; selectivity ratio [4]: 337; Activity [16]: 0%; Activity [17]: 0%; Activity [18]: 32%; Activity [19]: 0%; Activity [20]: 0%; Activity [21]: 0%; Activity [22]: 0% |
